Reference: ChEMBL document CHEMBL4261538, “Synthesis and molecular docking studies of xanthone attached amino acids as potential antimicrobial and anti-inflammatory agents” (Medchemcomm, 2017)
≈ marks a conversion by molar mass, not a printed value.

Experiments:
Staphylococcus aureus [1] = assay: Antibacterial activity against Staphylococcus aureus at 25 ug/ml incubated for 24 hrs by agar well diffusion method; format: functional; settings: read-out: DIZ
Outline: (§1)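 Bacteria grown in nutrient broth at 37 °C for 24 h, then subcultured at room temperature. Compounds dissolved in DMSO at 5 mg mL⁻¹ and 5–20 µL added to 6 mm wells, giving 25, 50, 75, 100 µg per well. Gentamicin was the positive control and DMSO the negative control. Plates held at 37 °C for 24 h, then inhibition zone diameter (mm) measured. Values are means of three determinations.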

Staphylococcus aureus [2] = assay: Antibacterial activity against Staphylococcus aureus at 50 ug/ml incubated for 24 hrs by agar well diffusion method; format: functional; settings: read-out: DIZ; outline: as §1
Staphylococcus aureus [3] = assay: Antibacterial activity against Staphylococcus aureus at 75 ug/ml incubated for 24 hrs by agar well diffusion method; format: functional; settings: read-out: DIZ; outline: as §1
Staphylococcus aureus [4] = assay: Antibacterial activity against Staphylococcus aureus at 100 ug/ml incubated for 24 hrs by agar well diffusion method; format: functional; settings: read-out: DIZ; outline: as §1
Bacillus subtilis [5] = assay: Antibacterial activity against Bacillus subtilis at 25 ug/ml incubated for 24 hrs by agar well diffusion method; format: functional; settings: read-out: DIZ; outline: as §1
Bacillus subtilis [6] = assay: Antibacterial activity against Bacillus subtilis at 50 ug/ml incubated for 24 hrs by agar well diffusion method; format: functional; settings: read-out: DIZ; outline: as §1
Bacillus subtilis [7] = assay: Antibacterial activity against Bacillus subtilis at 75 ug/ml incubated for 24 hrs by agar well diffusion method; format: functional; settings: read-out: DIZ; outline: as §1
Bacillus subtilis [8] = assay: Antibacterial activity against Bacillus subtilis at 100 ug/ml incubated for 24 hrs by agar well diffusion method; format: functional; settings: read-out: DIZ; outline: as §1
Escherichia coli [9] = assay: Antibacterial activity against Escherichia coli at 25 ug/ml incubated for 24 hrs by agar well diffusion method; format: functional; settings: read-out: DIZ; outline: as §1
Escherichia coli [10] = assay: Antibacterial activity against Escherichia coli at 50 ug/ml incubated for 24 hrs by agar well diffusion method; format: functional; settings: read-out: DIZ; outline: as §1
Escherichia coli [11] = assay: Antibacterial activity against Escherichia coli at 75 ug/ml incubated for 24 hrs by agar well diffusion method; format: functional; settings: read-out: DIZ; outline: as §1
Escherichia coli [12] = assay: Antibacterial activity against Escherichia coli at 100 ug/ml incubated for 24 hrs by agar well diffusion method; format: functional; settings: read-out: DIZ; outline: as §1
Klebsiella pneumoniae [13] = assay: Antibacterial activity against Klebsiella pneumoniae at 25 ug/ml incubated for 24 hrs by agar well diffusion method; format: functional; settings: read-out: DIZ; outline: as §1
Klebsiella pneumoniae [14] = assay: Antibacterial activity against Klebsiella pneumoniae at 50 ug/ml incubated for 24 hrs by agar well diffusion method; format: functional; settings: read-out: DIZ; outline: as §1
Klebsiella pneumoniae [15] = assay: Antibacterial activity against Klebsiella pneumoniae at 75 ug/ml incubated for 24 hrs by agar well diffusion method; format: functional; settings: read-out: DIZ; outline: as §1
Klebsiella pneumoniae [16] = assay: Antibacterial activity against Klebsiella pneumoniae at 100 ug/ml incubated for 24 hrs by agar well diffusion method; format: functional; settings: read-out: DIZ; outline: as §1
Aspergillus niger [17] = assay: Antifungal activity against Aspergillus niger at 25 ug/ml incubated for 48 hrs by agar well diffusion method; format: functional; settings: read-out: DIZ
Outline: (§2)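 Compounds dissolved in DMSO at 5 mg mL⁻¹ and 5–20 µL added to 6 mm wells, giving 25, 50, 75, 100 µg per well. Bavistin was the positive control and DMSO the negative control. Plates incubated at 28 °C for 48 h, then inhibition zone diameter (mm) measured. Values are means of three determinations.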

Aspergillus niger [18] = assay: Antifungal activity against Aspergillus niger at 50 ug/ml incubated for 48 hrs by agar well diffusion method; format: functional; settings: read-out: DIZ; outline: as §2
Aspergillus niger [19] = assay: Antifungal activity against Aspergillus niger at 75 ug/ml incubated for 48 hrs by agar well diffusion method; format: functional; settings: read-out: DIZ; outline: as §2
Aspergillus niger [20] = assay: Antifungal activity against Aspergillus niger at 100 ug/ml incubated for 48 hrs by agar well diffusion method; format: functional; settings: read-out: DIZ; outline: as §2
Candida albicans [21] = assay: Antifungal activity against Candida albicans at 25 ug/ml incubated for 48 hrs by agar well diffusion method; format: functional; settings: read-out: DIZ; outline: as §2
Candida albicans [22] = assay: Antifungal activity against Candida albicans at 50 ug/ml incubated for 48 hrs by agar well diffusion method; format: functional; settings: read-out: DIZ; outline: as §2
Candida albicans [23] = assay: Antifungal activity against Candida albicans at 75 ug/ml incubated for 48 hrs by agar well diffusion method; format: functional; settings: read-out: DIZ; outline: as §2
Candida albicans [24] = assay: Antifungal activity against Candida albicans at 100 ug/ml incubated for 48 hrs by agar well diffusion method; format: functional; settings: read-out: DIZ; outline: as §2
Fusarium oxysporum [25] = assay: Antifungal activity against Fusarium oxysporum at 25 ug/ml incubated for 48 hrs by agar well diffusion method; format: functional; settings: read-out: DIZ; outline: as §2
Fusarium oxysporum [26] = assay: Antifungal activity against Fusarium oxysporum at 50 ug/ml incubated for 48 hrs by agar well diffusion method; format: functional; settings: read-out: DIZ; outline: as §2
Fusarium oxysporum [27] = assay: Antifungal activity against Fusarium oxysporum at 75 ug/ml incubated for 48 hrs by agar well diffusion method; format: functional; settings: read-out: DIZ; outline: as §2
Fusarium oxysporum [28] = assay: Antifungal activity against Fusarium oxysporum at 100 ug/ml incubated for 48 hrs by agar well diffusion method; format: functional; settings: read-out: DIZ; outline: as §2
Staphylococcus aureus [29] = assay: Antibacterial activity against Staphylococcus aureus incubated for 24 hrs by microdilution method; format: functional
Bacillus subtilis [30] = assay: Antibacterial activity against Bacillus subtilis incubated for 24 hrs by microdilution method; format: functional
Escherichia coli [31] = assay: Antibacterial activity against Escherichia coli incubated for 24 hrs by microdilution method; format: functional
Klebsiella pneumoniae [32] = assay: Antibacterial activity against Klebsiella pneumoniae incubated for 24 hrs by microdilution method; format: functional
Aspergillus niger [33] = assay: Antifungal activity against Aspergillus niger incubated for 48 to 72 hrs by microdilution method; format: functional
Outline: (§3)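 Sabouraud agar plates inoculated with fungal suspension at 10⁵ CFU mL⁻¹ plus serially diluted compounds and bavistin reference, both in DMSO. Incubated at 25 °C for 48–72 h. MIC is the lowest concentration completely inhibiting growth. Values are means of three determinations.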

Candida albicans [34] = assay: Antifungal activity against Candida albicans incubated for 48 to 72 hrs by microdilution method; format: functional; outline: as §3
Fusarium oxysporum [35] = assay: Antifungal activity against Fusarium oxysporum incubated for 48 to 72 hrs by microdilution method; format: functional; outline: as §3
Staphylococcus aureus [36] = assay: Induction of cell membrane damage in Staphylococcus aureus assessed as cell content leakage at MIC by spectrophotometric method; format: functional, organism-based; settings: TDE = time-dependent effect
Outline: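 Log-phase S. aureus inoculated into 0.1% sterile peptone water, with an untreated control, and held at 37 °C for 0, 30, 60 and 120 min. 1 mL of broth centrifuged and supernatant OD read at 260 nm to measure released DNA. Run in triplicate, repeated three times.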

Erythrocyte = assay: Anti-inflammatory activity in human RBC assessed as inhibition of hypotonic solution-induced hemolysis after 10 mins by spectrophotometric method; format: functional, cell-based
Outline: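 Human blood (heparinized) washed with 0.9% saline, packed cells made into a 40% v/v stock in isotonic phosphate buffer (154 mM NaCl, 10 mM sodium phosphate, pH 7.4). Stock RBC mixed with hypotonic buffer (50 mM NaCl, 10 mM phosphate, pH 7.4) plus sample at 20–100 µg mL⁻¹.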

Row | Compound | zone of inhibition at 25 µg/mL (Staphylococcus aureus [1]) [mm] | zone of inhibition at 50 µg/mL (Staphylococcus aureus [2]) [mm] | zone of inhibition at 75 µg/mL (Staphylococcus aureus [3]) [mm] | zone of inhibition at 100 µg/mL (Staphylococcus aureus [4]) [mm] | zone of inhibition at 25 µg/mL (Bacillus subtilis [5]) [mm] | zone of inhibition at 50 µg/mL (Bacillus subtilis [6]) [mm] | zone of inhibition at 75 µg/mL (Bacillus subtilis [7]) [mm] | zone of inhibition at 100 µg/mL (Bacillus subtilis [8]) [mm] | zone of inhibition at 25 µg/mL (Escherichia coli [9]) [mm] | zone of inhibition at 50 µg/mL (Escherichia coli [10]) [mm] | zone of inhibition at 75 µg/mL (Escherichia coli [11]) [mm] | zone of inhibition at 100 µg/mL (Escherichia coli [12]) [mm] | zone of inhibition at 25 µg/mL (Klebsiella pneumoniae [13]) [mm] | zone of inhibition at 50 µg/mL (Klebsiella pneumoniae [14]) [mm] | zone of inhibition at 75 µg/mL (Klebsiella pneumoniae [15]) [mm] | zone of inhibition at 100 µg/mL (Klebsiella pneumoniae [16]) [mm] | zone of inhibition at 25 µg/mL (Aspergillus niger [17]) [mm] | zone of inhibition at 50 µg/mL (Aspergillus niger [18]) [mm] | zone of inhibition at 75 µg/mL (Aspergillus niger [19]) [mm] | zone of inhibition at 100 µg/mL (Aspergillus niger [20]) [mm] | further results
1 | Cl.N[C@@H](Cc1c[nH]c2ccccc12)C(=O)Oc1ccc2c(=O)c3ccccc3oc2c1 | 24 | 31 | 37 | 42 | 26 | 32 | 36 | 43 | 26 | 31 | 38 | 43 | 23 | 30 | 37 | 44 | 28 | 31 | 40 | 46 | zone of inhibition at 25 µg/mL (Candida albicans [21]): 26 mm; zone of inhibition at 50 µg/mL (Candida albicans [22]): 33 mm; zone of inhibition at 75 µg/mL (Candida albicans [23]): 39 mm; zone of inhibition at 100 µg/mL (Candida albicans [24]): 44 mm; zone of inhibition at 25 µg/mL (Fusarium oxysporum [25]): 25 mm; zone of inhibition at 50 µg/mL (Fusarium oxysporum [26]): 32 mm; zone of inhibition at 75 µg/mL (Fusarium oxysporum [27]): 37 mm; zone of inhibition at 100 µg/mL (Fusarium oxysporum [28]): 42 mm; MIC (Staphylococcus aureus [29]): 16 µg/mL; MIC (Bacillus subtilis [30]): 16 µg/mL; MIC (Escherichia coli [31]): 15 µg/mL; MIC (Klebsiella pneumoniae [32]): 22 µg/mL; MIC (Aspergillus niger [33]): 21 µg/mL; MIC (Candida albicans [34]): 20 µg/mL; MIC (Fusarium oxysporum [35]): 20 µg/mL; Activity (Staphylococcus aureus [36]): Tde; IC50 (Erythrocyte): 26 µg/mL
2 | CC(C)(C)OC(=O)N[C@@H](Cc1ccc(O)cc1)C(=O)Oc1ccc2c(=O)c3ccccc3oc2c1 | 20 | 26 | 32 | 36 | 20 | 28 | 35 | 37 | 20 | 27 | 33 | 36 | 18 | 24 | 30 | 34 | 22 | 30 | 37 | 41 | zone of inhibition at 25 µg/mL (Candida albicans [21]): 20 mm; zone of inhibition at 50 µg/mL (Candida albicans [22]): 29 mm; zone of inhibition at 75 µg/mL (Candida albicans [23]): 34 mm; zone of inhibition at 100 µg/mL (Candida albicans [24]): 37 mm; zone of inhibition at 25 µg/mL (Fusarium oxysporum [25]): 22 mm; zone of inhibition at 50 µg/mL (Fusarium oxysporum [26]): 29 mm; zone of inhibition at 75 µg/mL (Fusarium oxysporum [27]): 36 mm; zone of inhibition at 100 µg/mL (Fusarium oxysporum [28]): 42 mm; MIC (Staphylococcus aureus [29]): 21 µg/mL (≈ 44.2 µM); MIC (Bacillus subtilis [30]): 20 µg/mL (≈ 42.1 µM); MIC (Escherichia coli [31]): 19 µg/mL (≈ 40 µM); MIC (Klebsiella pneumoniae [32]): 24 µg/mL (≈ 50.5 µM); MIC (Aspergillus niger [33]): 22 µg/mL (≈ 46.3 µM); MIC (Candida albicans [34]): 24 µg/mL (≈ 50.5 µM); MIC (Fusarium oxysporum [35]): 22 µg/mL (≈ 46.3 µM); Activity (Staphylococcus aureus [36]): Tde; IC50 (Erythrocyte): 32 µg/mL (≈ 67.3 µM)
